Screening results: PubChem, Sanford-Burnham Center for Chemical Genomics
DNMT1 inh: blocks human DNA methyltransferase DNMT1 | P26358 | DNMT1 molecular beacon, Hinp1I cleavage, fluorescence | inhibition (reported as % activation of signal), % at 10 µM | 360,000 compounds, 0.83% hits | AID 588458; in the data active means inhibition above about 50%
HKDC1 inh: blocks human hexokinase HKDC1 activity; 340,000 compounds, 0.16% hits; inhibition, % at 20 µM; recombinant HKDC1, G6PDH/diaphorase resazurin coupled fluorescence; Q2TB90;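 active means inhibition above about 35% when tested at 20 µM, limit read from the data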;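 further: plate controls were DMSO wells with enzyme for no effect and DMSO wells lacking enzyme for full effect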
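Test system: recombinant HKDC1 (HK5) hexokinase enzyme, produced in-house; Amount: enzyme 5 µg/mL final; Buffer or medium: Tris pH 8.0 buffer with MgCl2, Tween-20, BSA, BME; Reagent: glucose and ATP substrates; Doses: 20 µM test compound, 1% DMSO; Incubation: 90 min reaction incubation at room temperature, dark; Detection: resorufin fluorescence at 613 nm.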
STEP block: blocks human striatal-enriched tyrosine phosphatase | P54829 | inhibition, % at 20 µM | AID 588621 | 360,000 compounds, 0.25% hits | recombinant STEP, OMFP fluorogenic substrate, fluorescence;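 active means inhibition at 20 µM, scaled per plate between control wells, above about 37%, limit read from the data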;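 further: 0% = DMSO with enzyme and substrate and 100% = substrate only without enzyme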
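material = STEP tyrosine phosphatase | reagent = fluorogenic phosphatase substrate OMFP at 25 µM final | doses = single compound dose of 20 µM, 1% DMSO final | schedule = 20 min reaction, room temperature, in the dark | measured by = fluorescence, 480/540 nm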
Scp-1 inhibitor: inhibitors of human Scp-1 phosphatase; Recombinant Scp1, phosphopeptide, malachite green phosphate absorbance; Q9GZU7; 340,000 compounds, 0.88% hits; inhibition, % at 20 µM;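 active means inhibition above about 50% at 20 µM, limit read from the data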;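 further: plate controls were DMSO wells with enzyme for no effect and wells lacking enzyme for full effect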
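Test system: SCP-1 phosphatase catalytic domain, residues 76-261; measured by: colorimetric phosphate reagent with accelerator and stabiliser, absorbance at 630 nm; timing: enzyme reaction 45 min at room temperature, colour 5 min, stabilisation 30 min; also added: Phosphorylated 17-residue peptide substrate; compound dosing: one concentration, 20 µM, with 1.0% DMSO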
SUMO1 PPI mod: SUMO1-SIM interaction modulation. inhibition, % at 20 µM. P63165. SUMO1 binding to a labelled peptide, TR-FRET, 1 h. 360,000 compounds, 0.33% hits; in the data active means inhibition above about 37%
LMPTP inh: LMPTP (human) inhibition. P24666. inhibition, % at 20 µM. recombinant LMPTP-A, OMFP fluorogenic substrate, fluorescence intensity. 360,000 compounds, 0.22% hits;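 active means compounds that cut the enzyme signal by at least half of the control window in the single-dose screen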;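 further: plate controls were DMSO wells with enzyme plus substrate for no effect and substrate without enzyme for full effect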
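Assay system: LMPTP-A phosphatase enzyme | Input: 0.625 nM enzyme | Also added: Fluorogenic phosphatase substrate OMFP at 400 µM final | Compound dosing: One test concentration per compound, 20 µM, with 3% DMSO overall | Schedule: 50 min enzyme reaction at room temperature, protected from light | Signal: Fluorescence intensity | Benchmarks: no-enzyme and uninhibited controls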
Scp1 confirm: Scp-1 (human) inhibition, single-dose confirmed; shares compounds with Scp-1 inhibitor; recombinant SCP-1 catalytic domain, phosphate release, malachite green absorbance; inhibition, % at 20 µM; 2,500 compounds, 61% hits;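 further: plate controls were DMSO with enzyme for no effect and buffer wells lacking enzyme for full effect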
Scp-1 MG ctr: counter-screen for Scp-1 inhibitors: colorimetric interference; Colorimetric interference counterscreen, malachite green absorbance 630 nm; shares compounds with Scp-1 inhibitor; apparent inhibition (interference), % at 20 µM; AID 540313; 2,500 tested, under 10 active;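 further: compounds added after enzyme reaction finished so only phosphate colour detection is probed; plate controls were DMSO wells with completed Scp-1 reaction for no effect and substrate wells lacking enzyme for full effect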
Scp1 DSF: validation of human Scp-1 inhibitors by thermal shift binding; shares compounds with Scp-1 inhibitor; Recombinant SCP1, Sypro Orange thermal shift Tm; thermal shift relative to vanadate control, % at 40 µM; 1,500 compounds, 25% hits; AID 540329;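 active means substances whose mean melting-temperature shift, as a percentage of the reference inhibitor's shift, reaches about 5.3%, limit read from the data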;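 further: 0% = Tm of DMSO wells and 100% = Tm with sodium orthovanadate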
The depositor's hits bear a star; · = no result given. Shown are actives, neighbours in structure and some others; about 1.8% of the full set was active somewhere.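 How the source made its calls, unless noted: active means inhibition of at least 30% at 20 µM; inactive means the rest.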

SMILES	DNMT1 inh	HKDC1 inh	STEP block	Scp-1 inhibitor	SUMO1 PPI mod	LMPTP inh	Scp1 confirm	Scp-1 MG ctr	Scp1 DSF
O=C(Nc1ccc(Cl)cc1)c1csc([C@@H]2O[C@H](CO)[C@@H](O)[C@H]2O)n1	2	·	-3	·	5	0	·	·	·
Cc1ccc(C(=O)N/N=C/c2ccc(-c3ccccc3[N+](=O)[O-])o2)cn1	-23	8	4	-7	1	0	·	·	·
O=C(NC(c1ccc(Cl)cc1)c1cnccn1)C1CCN(Cc2cccc(C(F)(F)F)c2)CC1 (centres undefined)	10	·	1	·	2	-1	·	·	·
C[C@@H](CN1C2=NC[C@H](C)N2C[C@H]1Cc1ccc(O)cc1)NC(=O)CCC1CCCCC1	0	3	-1	0	5	-1	·	·	·
COc1ccc(NC(=O)CSc2nc3[nH]ncc3c(=O)[nH]2)c(OC)c1	1	-5	1	4	1	-1	·	·	·
COCCN(CCOC)Cc1cc(=O)oc2cc(OC)ccc12	9	·	1	·	-1	-1	·	·	·
CCCc1c(C(=O)N/N=C/c2ccc(C)s2)nnn1-c1nonc1N	25	-4	12	61*	-2	29	27	-7	·
O=C1CCCC(O)=C1C(C#Cc1ccccc1)C1=C(O)CCCC1=O	-6	29	3	0	-3	2	·	·	·
COc1cccc(C(=O)c2cn(CC(=O)NCc3ccco3)c3nc(C)ccc3c2=O)c1	14	1	-1	62*	11	12	66*	-8	-12
CC1CCc2nc3ccccc3c(C(=O)OCC(=O)N3CCc4ccccc43)c2C1 (centres undefined)	5	-5	1	50*	8	5	-20	-17	·
O=C(Nc1cc([N+](=O)[O-])ccc1O)c1ccc2c(c1)C(=O)N(Cc1ccco1)C2=O	11	8	6	55*	1	6	25	-16	·
CCn1cc(C(=O)NCc2ccccc2F)c(=O)c2ccc(C)nc21	3	-2	1	-12	15	-1	·	·	·
CCN(C(=O)c1cc2c(=O)n3ccccc3nc2n1C)C1CCCCC1	1	2	0	10	-16	-1	·	·	·
C[C@@H]1CC=C[C@@H]2[C@H]1C(=O)N(Cc1ccccc1)[C@H]2c1cccc(C#Cc2ccccc2)c1	3	10	2	70*	-1	5	42*	-22	-16
CC[N+]1(C)CC2CCC(C)(C1)C2(C)C (centres undefined)	-1	-5	2	56*	0	-2	39*	-11	-29
CCn1c(/C=C/c2cc[n+](C)cc2)nc2ccccc21	-6	-5	-3	102*	-34	0	12	-8	·
O=C(NC1CCCCCC1)C1CCCN(c2ncccn2)C1 (centres undefined)	-1	-8	0	-4	7	0	·	·	·
O=C(O)CCSc1nnc(SCC(=O)NC2CCS(=O)(=O)C2)s1 (centres undefined)	4	-4	-3	101*	3	0	-11	-19	·
Cc1ccc(C(=O)Nc2cccc(NC(=O)c3ccc(C)c([N+](=O)[O-])c3)n2)cc1[N+](=O)[O-]	31	-5	4	70*	18	36	67*	-10	14*
COc1ccc(CCn2c(C(C)C)nc3c(c(=O)c4ccccc4n3C)c2=O)cc1	-2	5	2	59*	11	4	11	6	·
O=C(O)COc1ccccc1/C=C1\SC(=S)N(/N=C/c2ccccc2O)C1=O	-8	22	1	63*	31	1	59*	-13	8.2*
CCCCN(C(=O)c1cnccn1)c1c(N)n(CCC)c(=O)[nH]c1=O	-3	0	1	99*	-1	1	-7	-7	·
Cc1cc(-c2csc(NCc3ccccc3)n2)c(C)n1C	75*	-2	7	9	-1	16	·	·	·
CCOC(=O)C1(C)CCCN1C(=O)c1ccc(N(C)C)cc1 (centres undefined)	3	·	-1	·	-6	-1	·	·	·
O=C(CNC(=O)Cc1ccc(Cl)cc1)NCC(=O)N1CCCCC1	0	-3	-1	65*	4	1	-10	-14	·
SMILES	DNMT1 inh	HKDC1 inh	STEP block	Scp-1 inhibitor	SUMO1 PPI mod	LMPTP inh	Scp1 confirm	Scp-1 MG ctr	Scp1 DSF
Nc1ccc(Cn2ccc3c4c(N)nc(N)nc4ccc32)cc1	-4	-1	2	17	27	64*	·	·	·
COc1ccc(Nc2cc(C)nc3ccc(OC)cc23)cc1	17	-2	-2	9	-16	1	·	·	·
COc1cc2sc3ccc(-c4ccc(N(C)C)nc4)cc3c(=O)c2cc1OC	·	8	·	0	·	·	·	·	·
O=C(NNC(=O)c1ccccc1Cl)c1cccs1	0	3	1	76*	3	1	-21	-16	·
CCN(CC)S(=O)(=O)c1cccc(C(=O)Nc2ccc(S(=O)(=O)NC3=NCCCCC3)cc2)c1	2	-5	0	56*	8	-1	-5	-14	·
COc1ccc2cc(C(=O)Nc3ccc(S(N)(=O)=O)cc3)sc(=O)c2c1OC	1	-8	10	73*	-29	6	38*	-22	-4
C=C(C)CCC(C)N1CCC(n2nccc2NC(=O)CCOc2ccccc2)CC1 (centres undefined)	0	0	3	2	6	0	·	·	·
CC(C)C(c1nnnn1CCc1ccccc1)N1CCSCC1 (centres undefined)	2	2	-3	-1	-1	0	·	·	·
COc1ccc(CN2CC(C(=O)NCCCOC(C)C)CC2=O)cc1 (centres undefined)	-1	-12	0	-13	1	-3	-6	-7	·
CCC[N+]1(CC#CC2(O)CCCCC2)CCOCC1	3	-12	-3	59*	-2	-1	77*	-22	-6
CCn1c(C)c2c([n+]1CC)CC(C)(C)CC2=O	0	-9	-3	55*	-3	-1	75*	-11	-20
CCOC(=O)C1C(C(C)=O)=C(c2ccccc2)c2ccccc2N1S(=O)(=O)C(F)(F)F (centres undefined)	9	3	0	88*	-5	1	22	-23	·
